ChEMBL document CHEMBL5331102, “Novel S1R agonists counteracting NMDA excitotoxicity and oxidative stress: A step forward in the discovery of neuroprotective agents” (Eur J Med Chem, 2023)
In brackets after ≈: the same amount, converted by molar mass. Activity calls are given as the source filed them. The rule behind the calls is not given here.

Tests used:
[1] = Toxicity in Zebrafish embryos assessed as morphological abnormality by observing enlarged volume of heart at 10 uM incubated for 5 days by Teratogenic test; format: tissue-based, Danio rerio; settings: in vivo, 120 h, time 5 day
Outline: (§1)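 Tg(GFAP:GFP) zebrafish embryos, 8 per group, exposed from 1 h post-fertilization to increasing compound concentrations at 28 °C for about 5 days without medium change; mortality, developmental defects and morphology score assessed at 5 dpf.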

SH-SY5Y [2] = test: Neuroprotective activity in human SH-SY5Y cells assessed as prevention of NMDA induced cytotoxicity by measuring cell viability at 1 uM preincubated with PB212 for 1hrs followed by compound addition in presence of NMDA and measured after 24 hrs by MTT assay; format: functional, cell-based
Outline: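 SH-SY5Y cells pre-incubated 1 h with S1R antagonist PB212 (5 μM), then treated with compound (1 or 5 μM) plus PB212 (5 μM) and either rotenone 25 μM or NMDA 250 μM for 24 h; viability by MTT; two-way ANOVA with Bonferroni post hoc test.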

[3] = Toxicity in Zebrafish embryos assessed as variation in embryo morphology score at 1 uM incubated for 5 days by Teratogenic test; parameters: species or system Danio rerio; settings: in vivo, 120 h, time 5 day; outline: as §1
SH-SY5Y [4] = test: Neuroprotective activity in human SH-SY5Y cells assessed as prevention of rotenone induced cell damage by measuring cell viability at 1 uM incubated for 24 hrs in presence of rotenone by MTT assay; format: functional
Outline: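 SH-SY5Y cells co-exposed 24 h at 37 °C to rotenone 25 μM and compound at 1.0 or 5.0 μM in 2% FBS medium; viability by MTT, mean ± SD of three independent experiments.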

PANC-1 = test: Cytotoxicity against human PANC-1 cells assessed as reduction in cell survival rate at <=10 uM incubated for 24 to 72 hrs by MTT assay; format: toxicity, cell-based; settings: panc-1, 10 µM, time 24-72 hrs
Outline: (§2)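 Cancer lines grown in Ham's F-12K or DMEM with 10% FBS, used in exponential growth; seeded 2500 cells/well, exposed to 0.1–100 μM for 24, 48 and 72 h continuous. Viability by CellTiter 96 AQueous One (tetrazolium) absorbance at 490 nm; three independent experiments in quadruplicate, % survival vs untreated.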

[5] = Toxicity in Zebrafish embryos assessed as normal and vital phenotype at 0.1 to 1 uM incubated for 5 days by Teratogenic test; parameters: species or system Danio rerio, Embryo; settings: in vivo, 120 h, dose 0.1-1 µM, time 5 day; outline: as §1
[6] = Toxicity in Zebrafish embryos assessed as morphological abnormality by observing short and up-curved tail at 10 uM incubated for 5 days by Teratogenic test; parameters: species or system Danio rerio; settings: in vivo, 120 h, time 5 day; outline: as §1
PC-12 [7] = test: Neuroprotective activity in rat PC12 cells assessed as induction of NGF-mediated neurite outgrowth at 0.5 uM by neurite outgrowth assay (Rvb=26 +/- 4%); format: functional
Outline: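 PC12 cells stimulated with NGF (2.5 nM) and treated with compound up to 5 μM, alone or after pre-treatment with S1R antagonist NE-100 (3 μM); read-out is percentage of cells bearing neurite sprouts; mean ± SEM of three independent experiments.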

[8] = Toxicity in Zebrafish embryos assessed as decrease in embryo vitality rate at 10 to 50 uM incubated for 5 days by Teratogenic test; parameters: species or system Danio rerio; settings: in vivo, 120 h, dose 10-50 µM, time 5 day
Outline: (§3)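 Tg(GFAP:GFP) zebrafish embryos from 2 female × 1 male matings, 8 embryos per control or concentration, exposed from 1 h post-fertilization and kept at 28 °C for about 5 days without medium change. At 5 dpf (120 h) mortality and developmental abnormalities (tail shape, heart, pigmentation) were scored, with morphology given a severity score.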

PC-12 [9] = test: Cytotoxicity against rat PC12 cells assessed as reduction in cell viability at <1 uM incubated for 24 hrs by MTT assay; format: toxicity, cell-based; settings: pc-12, 24 h
[10] = Toxicity in Zebrafish embryos assessed as increase in embryo vitality structure damage at 10 to 50 uM incubated for 5 days by Teratogenic test; parameters: species or system Danio rerio; settings: in vivo, 120 h, dose 10-50 µM, time 5 day; outline: as §3
[11] = Toxicity in Zebrafish embryos assessed as morphological abnormality by observing poor pigmentation at 10 uM incubated for 5 days by Teratogenic test; parameters: species or system Danio rerio, Embryo; settings: in vivo, 120 h, time 5 day; outline: as §1
[12] = Thermodynamic solubility of the compound in KH2PO4/Na2HPO4 buffer at pH 7.4 incubated for 24 hrs; format: physicochemical; settings: read-out: Therm_solubility
Outline: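 10 mM DMSO stock diluted 1:100 into buffer (HCl/KCl pH 1.2; KH2PO4/NaOH pH 6.8; KH2PO4/Na2HPO4 pH 7.4), 1% v/v DMSO final; shaken 24 h at 1200 rpm, filtered through 0.45 μm polycarbonate membrane, filtrate diluted 1:1 with MeOH and analysed.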

LoVo = test: Cytotoxicity against human LoVo cells assessed as reduction in cell survival rate at <=10 uM incubated for 24 to 72 hrs by MTT assay; format: toxicity, cell-based; settings: time 24-72 hrs; outline: as §2
[13] = Toxicity in Zebrafish embryos assessed as morphological abnormality by observing inflated swim bladder at 10 uM incubated for 5 days by Teratogenic test; format: tissue-based, Danio rerio, Embryo; settings: in vivo, 120 h, time 5 day; outline: as §1
[14] = Toxicity in Zebrafish embryos assessed as morphological abnormality by observing oedema at 10 uM incubated for 5 days by Teratogenic test; parameters: species or system Danio rerio, Embryo; settings: in vivo, 120 h, time 5 day; outline: as §1
[15] = Toxicity in Zebrafish embryos assessed as variation in embryo morphology score at 10 uM incubated for 5 days by Teratogenic test; parameters: species or system Danio rerio; settings: in vivo, 120 h, time 5 day; outline: as §1
PC-12 [16] = test: Cytotoxicity against rat PC12 cells assessed as reduction in cell viability at <5 uM incubated for 24 hrs by MTT assay; format: toxicity, cell-based; settings: pc-12, 24 h

| SMILES | Activity [1] | Activity (SH-SY5Y [2]) | Activity [3] | Activity (SH-SY5Y [4]) | Activity (PANC-1) | Activity [5] | Activity [6] | Activity (PC-12 [7]) | Activity [8] | Activity (PC-12 [9]) | Activity [10] | Activity [11] | solubility thermodynamic at 24 h [12] | Activity (LoVo) | Activity [13] | Activity [14] | Activity [15] | Activity (PC-12 [16]) |
| --- | --- | --- | --- | --- | --- | --- | --- | --- | --- | --- | --- | --- | --- | --- | --- | --- | --- | --- |
| c1ccc(CC2CCN(CCOc3ccccc3)CC2)cc1 | 100% | inactive | Non-Toxic | 65% | Non-Toxic | Non-Toxic | 75% | 37% | Toxic | Non-Toxic | Toxic | Toxic | 7800 µg/mL (≈ 26.4 mM) | Non-Toxic | Toxic | Toxic | Toxic |  |
| c1ccc(CC2CCN(CCCOc3ccccc3)CC2)cc1 | Toxic | inactive | Non-Toxic | 68% | Non-Toxic | Non-Toxic | Toxic |  | Toxic |  | Toxic |  | 2800 µg/mL (≈ 9.05 mM) | Non-Toxic |  |  | Non-Toxic | Non-Toxic |
